Values after ≈ are worked out from the molar mass of the structure shown.

One experiment has as its system Pseudomonas aeruginosa. As to the kind of experiment: Antibacterial activity was determined against gram negative organism, Pseudomonas aeruginosa (UI-18). It is filed as functional. Put shortly: (§1)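 MIC by standard microtitration against a panel of 10 representative Gram-negative and Gram-positive organisms; values reported in µg/mL.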
In another experiment the test system is Bacteria. As to the kind of experiment: Antibacterial activity was determined against gram negative organism, Providencia rettgeri. (M1771). It is filed as functional. In short, it runs like this:
as §1

Experiment [1] deals with DNA gyrase (Escherichia coli) (UniProt P0AES6+P0AES4).
Experiment [2] relates to Staphylococcus aureus. Put plainly: Antibacterial activity was determined against gram positive organism, Staphylococcus aureus (UC76). It is filed as functional. Put shortly: as §1
Experiment [3] in a line: MIC ratio measured as the mean MICs of gram-negative bacteria. It is filed as functional. In short, it runs like this: (§2)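 Geometric mean of the MICs (µg/mL) over the Gram-negative or the Gram-positive strains of the 10-organism microtitration panel, calculated separately for each class.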
A further experiment has as its system Enterococcus faecalis. Put plainly: Antibacterial activity was determined against gram positive organism, Streptococcus faecalis (MGH-2). It is filed as functional. Put shortly: as §1
A further experiment concerns Enterobacter cloacae. As to the kind of experiment: Antibacterial activity against gram negative organism, […] (MA2646). Type of experiment: functional.
Experiment [4] concerns Staphylococcus aureus. Put plainly: Antibacterial activity was determined against gram positive organism, Staphylococcus aureus (H228). Type of experiment: functional. Put shortly:
as §1

The next experiment deals with Klebsiella pneumoniae. As to the kind of experiment: Antibacterial activity was determined against gram negative organism, K. pneumoniae (MGH-2). Type of experiment: functional. Put shortly:
as §1

Experiment [5] in a line: MIC ratio measured as the mean MICs of gram-positive bacteria. It is filed as functional. In short, it runs like this: as §2
A further experiment relates to Escherichia coli. As to the kind of experiment: Antibacterial activity was determined against gram negative organism, E. coli(vogel). It is filed as functional. Put shortly:
as §1

For a further experiment, the system named is Streptococcus pyogenes. Put plainly: Antibacterial activity was determined against gram positive organism, Streptococcus pyogenes (C203). It is filed as functional. Put shortly: as §1
The subject of another experiment is Streptococcus pneumoniae. Put plainly: Antibacterial activity was determined against gram positive organism, Streptococcus pneumoniae (SV-1). It is filed as functional. In short, it runs like this: as §1

Usually MIC stands for the lowest concentration found to suppress growth. Read a high MIC as a less susceptible organism. As to `Cc1c(F)c(N2CCNCC2)c(Cl)c2c1c(=O)c(C(=O)O)cn2C1CC1`, the MIC in the experiment on Pseudomonas aeruginosa turned out to be 0.2 µg/mL (≈ 0.527 µM); with Bacteria, 0.2 µg/mL (≈ 0.527 µM); against Staphylococcus aureus [2], 0.025 µg/mL (≈ 0.0658 µM); in the experiment on Enterococcus faecalis it was 0.2 µg/mL (≈ 0.527 µM); against Enterobacter cloacae, 0.05 µg/mL (≈ 0.132 µM); in the experiment on Staphylococcus aureus [4], 0.05 µg/mL (≈ 0.132 µM). The MIC worked out at 0.1 µg/mL (≈ 0.263 µM) against Klebsiella pneumoniae, 0.025 µg/mL (≈ 0.0658 µM) in the experiment on Escherichia coli, 0.2 µg/mL (≈ 0.527 µM) against Streptococcus pyogenes and 0.1 µg/mL (≈ 0.263 µM) in the experiment with Streptococcus pneumoniae. In experiment [1], the DNA cleavage was 1.5 µg/mL. In addition, the Ratio in experiment [3] and in experiment [5] was 0.087 in each case.

For `CCNCC1CCN(c2cc3c(c(C)c2F)c(=O)c(C(=O)O)cn3-c2ccc(F)cc2F)C1` (centres undefined), the MIC in the experiment with Pseudomonas aeruginosa is 3.1 µg/mL (≈ 6.75 µM); in the experiment with Bacteria, 1.6 µg/mL (≈ 3.48 µM); with Staphylococcus aureus [2], 0.025 µg/mL (≈ 0.0544 µM); against Enterococcus faecalis it was 0.2 µg/mL (≈ 0.435 µM); in the experiment with Enterobacter cloacae it was 0.8 µg/mL (≈ 1.74 µM); in the experiment on Staphylococcus aureus [4], 0.1 µg/mL (≈ 0.218 µM). The MIC worked out at 0.8 µg/mL (≈ 1.74 µM) against Klebsiella pneumoniae, 0.4 µg/mL (≈ 0.871 µM) in the experiment with Escherichia coli, 0.025 µg/mL (≈ 0.0544 µM) in the experiment with Streptococcus pyogenes and 0.025 µg/mL (≈ 0.0544 µM) with Streptococcus pneumoniae. In experiment [1], the DNA cleavage turned out to be 0.75 µg/mL. For the same molecule, the Ratio in experiment [3] amounted to 1.05; in [5], 0.05.

Consider `CCn1cc(C(=O)O)c(=O)c2c(C)c(F)c(N3CC(C)NC(C)C3)cc21` (centres undefined), for which the MIC against Pseudomonas aeruginosa was 3.1 µg/mL (≈ 8.58 µM); with Bacteria it was 1.6 µg/mL (≈ 4.43 µM); in the experiment on Staphylococcus aureus [2], 0.2 µg/mL (≈ 0.553 µM); in the experiment on Enterococcus faecalis, 1.6 µg/mL (≈ 4.43 µM); with Enterobacter cloacae, 0.4 µg/mL (≈ 1.11 µM); in the experiment on Staphylococcus aureus [4], 1.6 µg/mL (≈ 4.43 µM). The MIC in the experiment with Klebsiella pneumoniae is 0.8 µg/mL (≈ 2.21 µM); in the experiment on Escherichia coli it was 0.2 µg/mL (≈ 0.553 µM); with Streptococcus pyogenes, 3.1 µg/mL (≈ 8.58 µM); with Streptococcus pneumoniae, 1.6 µg/mL (≈ 4.43 µM). This molecule registered a DNA cleavage in [1] of 8.8 µg/mL. Moreover, the Ratio in experiment [3] was determined as 0.79; in experiment [5], 1.2.

As to `CCn1cc(C(=O)O)c(=O)c2cc(F)c(N3CCNCC3)c(F)c21`, the MIC turned out to be 0.8 µg/mL (≈ 2.37 µM) in the experiment on Pseudomonas aeruginosa; 0.2 µg/mL (≈ 0.593 µM) in the experiment on Bacteria; 0.4 µg/mL (≈ 1.19 µM) against Staphylococcus aureus [2]; 1.6 µg/mL (≈ 4.74 µM) against Enterococcus faecalis; 0.1 µg/mL (≈ 0.296 µM) with Enterobacter cloacae; 1.6 µg/mL (≈ 4.74 µM) against Staphylococcus aureus [4]. Also, the MIC worked out at 0.1 µg/mL (≈ 0.296 µM) against Klebsiella pneumoniae, 0.1 µg/mL (≈ 0.296 µM) in the experiment with Escherichia coli, 3.1 µg/mL (≈ 9.19 µM) against Streptococcus pyogenes and 3.1 µg/mL (≈ 9.19 µM) against Streptococcus pneumoniae. For the same molecule, the DNA cleavage in experiment [1] worked out at 2.5 µg/mL. Also, the results for the Ratio in [3] and in [5] were 0.17 and 0.27, respectively.

`NC1CCN(c2c(F)cc3c(=O)c(C(=O)O)cn(C4CC4)c3c2Cl)C1` (centres undefined) [CLINAFLOXACIN]: the minimal inhibitory concentration (MIC) in the experiment with Pseudomonas aeruginosa stood at 0.05 µg/mL (≈ 0.137 µM); with Bacteria it was 0.025 µg/mL (≈ 0.0683 µM); against Staphylococcus aureus [2], 0.013 µg/mL (≈ 0.0355 µM); against Enterococcus faecalis it was 0.05 µg/mL (≈ 0.137 µM); with Enterobacter cloacae, 0.025 µg/mL (≈ 0.0683 µM); against Staphylococcus aureus [4], 0.025 µg/mL (≈ 0.0683 µM). Further, the MIC is 0.025 µg/mL (≈ 0.0683 µM) in the experiment with Klebsiella pneumoniae, 0.025 µg/mL (≈ 0.0683 µM) with Escherichia coli, 0.05 µg/mL (≈ 0.137 µM) with Streptococcus pyogenes and 0.025 µg/mL (≈ 0.0683 µM) in the experiment with Streptococcus pneumoniae. Moreover, in experiment [1], the DNA cleavage is 0.5 µg/mL. The Ratio in experiment [3] and in [5] was 0.029 throughout.

Regarding `CCn1cc(C(=O)O)c(=O)c2c(C)c(F)c(N3CCC(N)C3)c(F)c21` (centres undefined), the MIC in the experiment with Pseudomonas aeruginosa amounted to 1.6 µg/mL (≈ 4.55 µM); against Bacteria, 0.4 µg/mL (≈ 1.14 µM); against Staphylococcus aureus [2] it was 0.1 µg/mL (≈ 0.285 µM); in the experiment on Enterococcus faecalis it was 0.8 µg/mL (≈ 2.28 µM); in the experiment on Enterobacter cloacae, 0.05 µg/mL (≈ 0.142 µM); against Staphylococcus aureus [4] it was 0.4 µg/mL (≈ 1.14 µM). Also, the MIC with Klebsiella pneumoniae stood at 0.2 µg/mL (≈ 0.569 µM); against Escherichia coli, 0.05 µg/mL (≈ 0.142 µM); in the experiment with Streptococcus pyogenes, 3.1 µg/mL (≈ 8.82 µM); in the experiment with Streptococcus pneumoniae, 1.6 µg/mL (≈ 4.55 µM). In [1], this molecule showed a DNA cleavage of 3 µg/mL. In addition, the Ratio in experiment [3] was found to be 0.2; in experiment [5], 0.69.

Take `Cc1c(F)c(N2CCC(C)(CN)C2)cc2c1c(=O)c(C(=O)O)cn2C1CC1` (centres undefined): the MIC in the experiment on Pseudomonas aeruginosa worked out at 1.6 µg/mL (≈ 4.28 µM); against Bacteria it was 0.8 µg/mL (≈ 2.14 µM); in the experiment on Staphylococcus aureus [2] it was 0.006 µg/mL (≈ 0.0161 µM); with Enterococcus faecalis, 0.1 µg/mL (≈ 0.268 µM); against Enterobacter cloacae, 0.1 µg/mL (≈ 0.268 µM); against Staphylococcus aureus [4] it was 0.025 µg/mL (≈ 0.0669 µM). For the same molecule, the minimum inhibitory concentration (MIC) in the experiment with Klebsiella pneumoniae came to 0.4 µg/mL (≈ 1.07 µM); against Escherichia coli it was 0.1 µg/mL (≈ 0.268 µM); against Streptococcus pyogenes, 0.013 µg/mL (≈ 0.0348 µM); against Streptococcus pneumoniae it was 0.006 µg/mL (≈ 0.0161 µM). This molecule returned a DNA cleavage in [1] of 0.75 µg/mL. The Ratio in [3] was 0.35; in experiment [5], 0.016.

With `Cc1c(F)c(N2CCNCC2)cc2c1c(=O)c(C(=O)O)cn2-c1ccc(F)cc1F`, the MIC against Pseudomonas aeruginosa was 0.8 µg/mL (≈ 1.92 µM); against Bacteria it was 0.2 µg/mL (≈ 0.479 µM); in the experiment with Staphylococcus aureus [2] it was 0.025 µg/mL (≈ 0.0599 µM); with Enterococcus faecalis, 0.2 µg/mL (≈ 0.479 µM); against Enterobacter cloacae, 0.05 µg/mL (≈ 0.12 µM); with Staphylococcus aureus [4] it was 0.1 µg/mL (≈ 0.24 µM). In addition, the MIC in the experiment on Klebsiella pneumoniae worked out at 0.1 µg/mL (≈ 0.24 µM); with Escherichia coli, 0.05 µg/mL (≈ 0.12 µM); against Streptococcus pyogenes, 0.1 µg/mL (≈ 0.24 µM); in the experiment with Streptococcus pneumoniae, 0.05 µg/mL (≈ 0.12 µM). Besides, in [1], the DNA cleavage amounted to 3 µg/mL. Further, the results for the Ratio in [3] and in experiment [5] were 0.13 and 0.076, respectively.

The values are drawn from ChEMBL document CHEMBL1125920, “Synthesis and biological activity of 5-alkyl-1,7,8-trisubstituted-6-fluoroquinoline-3-carboxylic acids” (1991).
